# From PubChem BioAssay AID504338 (NMMLSC, 2011)
# A number with no mark means an inactive call. Calls of active or inactive are those of the source.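 Rule for the calls: active = GFP response vs DMSO above 150% with enough events counted; inconclusive = fewer than 70 events counted for a yeast strain; inactive = the rest.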
# Assay: yeast TOR reporter LAP4-GFP retest – cell-based, third cherry pick, flow cytometry, confirmation (AID 504338);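 note: ratio to plate DMSO wells so 100% equals DMSO level rather than 0%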
# Settings: S. cerevisiae LAP4-GFP strain, 3 h, at 10 µM, active compounds read high
# Summary of the method: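 System: Saccharomyces cerevisiae strain expressing LAP4-GFP fusion protein. Quantity: cells at 0.2 OD600. Medium: synthetic complete medium. Read-out basis: median GFP fluorescence as percent of plate DMSO-well average. Signal: high-throughput flow cytometry of GFP, single-cell scatter gate. Schedule: 3 h treatment, 30 °C. Dosing: single compound dose, 10 µM final.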
row,Structure (SMILES),GFP response vs DMSO
1,C=CCNc1nc(N)c([N+](=O)[O-])c(Nc2ccccc2OC)n1,100%
2,C=CCNc1ncnc2ccc(Br)cc12,106%
3,Cc1cc(C)c2ccc(C(=O)O)nc2c1O,107%
4,COc1ccccc1-c1cc(C(F)(F)F)nc(S(C)(=O)=O)n1,128%
5,CC(=O)Nn1cnc2c(c1=O)C1(CCCCC1)Cc1ccccc1-2,106%
6,C/C(=C\C(=O)c1ccccc1)Nc1ccc(O)cc1,101%
7,FC(F)Oc1cccc2cccnc12,101%
8,COCCCNc1nc(N)c([N+](=O)[O-])c(Nc2cc(OC)ccc2OC)n1,103%
9,CCC(=O)Nn1cnc2c(c1=O)C1(CCCCC1)Cc1ccccc1-2,101%
10,Oc1c(Br)cc(Br)c2cccnc12,257% (active)
11,Oc1ccc(Cl)c2cccnc12,110%
12,Cc1ccc(Nc2cc(=O)[nH]c(=O)[nH]2)cc1Cl,103%
13,Cn1c(NCCCO)nc2c(c1=O)C1(CCCCC1)Cc1ccccc1-2,104%
14,CCCC(=O)Nn1cnc2c(c1=O)C1(CCCC1)Cc1ccccc1-2,103%
15,COc1cccc(OCc2cc(C(=O)N3CCN(C)C(c4ccccc4)C3)no2)c1 (centres undefined),106%
16,COc1cccc(N/C=C/C(=O)c2ccc(C)cc2)c1,115%
17,CSc1ccccc1OCc1cc(C(=O)N2CCN(C)C(c3ccccc3)C2)no1 (centres undefined),107%
18,Cc1ccc(-c2cc(C(F)F)nc(S(C)(=O)=O)n2)cc1,114%
19,CCCCC(=O)NCCc1cc2c(OC)ccc(OC)c2[nH]c1=O,108%
20,COc1ccccc1Nc1nc(NCCO)nc(N)c1[N+](=O)[O-],104%

row,Structure (SMILES),GFP response vs DMSO
1,O=C(N/N=C/c1ccccc1F)c1cccc2ccccc12,104%
2,C=CCNc1nc(N)c([N+](=O)[O-])c(Nc2cccc(Cl)c2)n1,104%
3,CC(=O)C(Cl)C(=O)Nc1ccccc1 (centres undefined),124%
4,COc1cccc(N/C(C)=C/C(=O)c2ccc(Br)cc2)c1,103%
5,Cc1cccc(Nc2cc(=O)[nH]c(=O)[nH]2)c1C,101%
6,Cc1nc2c(O)cccc2cc1CO,101%
7,COC(=O)c1cc(=O)c2cccc(OC)c2[nH]1,101%
8,Cn1c(NCCO)nc2c(c1=O)C1(CCCCC1)Cc1ccccc1-2,104%
9,Cc1cccc(C)c1Nc1ncnc(N)c1[N+](=O)[O-],101%
10,CC1=NNC(=O)/C1=C\c1cn(-c2ccccc2)nc1-c1ccc(F)cc1,179% (active)
11,Cc1ccc(C(=O)/C=C/Nc2cccc(O)c2)cc1,117%
12,CC(=O)CC(=O)Nc1ccc(C(N)=O)cc1,101%
13,COc1ccc(NC(=O)ON=C2c3ccccc3-c3ccccc32)cc1,104%
14,CNc1nc(C)c([N+](=O)[O-])c(Nc2ccc(OC)cc2)n1,108%
15,O=C(O)c1ccc(C=NNC(=O)c2cccc3ccccc23)cc1,104%
16,O=C(Nc1cccc(Cl)c1)ON=C1c2ccccc2-c2ccccc21,107%
17,NC(=O)c1ccnc2c(O)cccc12,101%
18,C/C(=C\C(=O)c1ccc(Cl)cc1)Nc1ccc(Br)cc1,101%
19,O=C(Nc1ccccc1)ON=C1c2ccccc2-c2ccccc21,106%
